Test results: ChEMBL document CHEMBL2010740, “Synthesis and evaluation of 2-amido-3-carboxamide thiophene CB₂ receptor agonists for pain management” (Bioorg Med Chem Lett, 2012)

What was measured:
Cannabinoid receptor 2 [1] = target: T1, Cannabinoid receptor 2 (Rattus norvegicus, UniProt Q9QZN9); assay: Displacement of [3H]CP-55940 from rat recombinant CB2 receptor expressed in HEK293 cells after 90 mins; format: cell-based
T1 sequence (Q9QZN9 whole entry): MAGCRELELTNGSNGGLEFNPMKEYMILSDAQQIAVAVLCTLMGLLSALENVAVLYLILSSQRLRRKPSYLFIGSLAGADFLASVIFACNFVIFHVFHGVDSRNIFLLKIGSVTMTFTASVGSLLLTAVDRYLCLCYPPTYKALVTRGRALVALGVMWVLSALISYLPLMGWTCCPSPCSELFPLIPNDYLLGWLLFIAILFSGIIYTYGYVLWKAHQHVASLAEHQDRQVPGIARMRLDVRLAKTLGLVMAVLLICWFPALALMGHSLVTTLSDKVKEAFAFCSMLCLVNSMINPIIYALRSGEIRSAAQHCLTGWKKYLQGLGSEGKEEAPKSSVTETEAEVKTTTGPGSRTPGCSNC
Method in brief: (§1)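 Competitive binding: [³H]CP-55,940 displaced from membranes of HEK 293 cells stably transfected with human or rat CB₂, or CHO cells stably transfected with human or rat CB₁. Reported as pKi. Determinations >2 (duplicate of duplicate).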

Cannabinoid receptor 1 [2] = target: T2, Cannabinoid receptor 1 (Homo sapiens, UniProt P21554); assay: Displacement of [3H]CP-55940 from human recombinant CB1 receptor expressed in CHO cells after 90 mins; format: cell-based; method in brief: as §1
T2 sequence (P21554 whole entry): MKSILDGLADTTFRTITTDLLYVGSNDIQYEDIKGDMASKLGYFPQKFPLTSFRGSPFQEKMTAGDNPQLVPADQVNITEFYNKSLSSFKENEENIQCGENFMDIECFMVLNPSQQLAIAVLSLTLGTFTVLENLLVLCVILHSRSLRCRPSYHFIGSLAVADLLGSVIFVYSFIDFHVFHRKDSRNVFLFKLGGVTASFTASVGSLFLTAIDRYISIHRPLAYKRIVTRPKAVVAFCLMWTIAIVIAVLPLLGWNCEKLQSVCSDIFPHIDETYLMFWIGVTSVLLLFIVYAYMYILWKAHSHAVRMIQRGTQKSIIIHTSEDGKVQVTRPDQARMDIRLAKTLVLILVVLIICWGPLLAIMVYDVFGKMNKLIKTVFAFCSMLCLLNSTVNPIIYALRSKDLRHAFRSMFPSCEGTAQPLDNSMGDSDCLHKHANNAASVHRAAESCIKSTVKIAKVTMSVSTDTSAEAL

Cannabinoid receptor 2 [3] = target: T3, Cannabinoid receptor 2 (Homo sapiens, UniProt P34972); assay: Displacement of [3H]CP-55940 from human recombinant CB2 receptor expressed in HEK293 cells after 90 mins; format: cell-based; method in brief: as §1
T3 sequence (P34972 whole entry): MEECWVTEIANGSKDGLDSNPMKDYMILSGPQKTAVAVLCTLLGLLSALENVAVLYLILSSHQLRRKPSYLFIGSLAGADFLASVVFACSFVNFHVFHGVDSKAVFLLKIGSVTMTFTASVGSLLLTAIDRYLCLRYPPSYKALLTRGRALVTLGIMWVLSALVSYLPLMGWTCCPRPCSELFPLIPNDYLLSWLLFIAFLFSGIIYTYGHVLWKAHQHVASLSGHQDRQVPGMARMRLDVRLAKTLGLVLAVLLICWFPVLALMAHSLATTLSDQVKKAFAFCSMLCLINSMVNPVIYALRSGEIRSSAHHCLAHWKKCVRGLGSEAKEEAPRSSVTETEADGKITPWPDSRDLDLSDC

Cannabinoid receptor 2 [4] = target: T3, Cannabinoid receptor 2; assay: Agonist activity at human recombinant CB2 receptor expressed in HEK293 cells assessed as inhibition of forskolin-induced cAMP production after 20 mins by ELISA; format: functional, cell-based
Method in brief: (§2)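 cAMP assay in HEK 293 cells stably expressing the relevant CB receptor, with a fixed concentration of forskolin. cAMP was quantified by ELISA. Activation is given as percent of the CP-55,940 control response.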

Cannabinoid receptor 2 [5] = target: T1, Cannabinoid receptor 2; assay: Agonist activity at rat recombinant CB2 receptor expressed in HEK293 cells assessed as inhibition of forskolin-induced cAMP production after 20 mins by ELISA; format: functional, cell-based; method in brief: as §2
Cannabinoid receptor 1 [6] = target: T4, Cannabinoid receptor 1 (Rattus norvegicus, UniProt P20272); assay: Agonist activity at rat recombinant CB1 receptor expressed in HEK293 cells assessed as inhibition of forskolin-induced cAMP production after 20 mins by ELISA; format: functional, cell-based; method in brief: as §2
T4 sequence (P20272 whole entry): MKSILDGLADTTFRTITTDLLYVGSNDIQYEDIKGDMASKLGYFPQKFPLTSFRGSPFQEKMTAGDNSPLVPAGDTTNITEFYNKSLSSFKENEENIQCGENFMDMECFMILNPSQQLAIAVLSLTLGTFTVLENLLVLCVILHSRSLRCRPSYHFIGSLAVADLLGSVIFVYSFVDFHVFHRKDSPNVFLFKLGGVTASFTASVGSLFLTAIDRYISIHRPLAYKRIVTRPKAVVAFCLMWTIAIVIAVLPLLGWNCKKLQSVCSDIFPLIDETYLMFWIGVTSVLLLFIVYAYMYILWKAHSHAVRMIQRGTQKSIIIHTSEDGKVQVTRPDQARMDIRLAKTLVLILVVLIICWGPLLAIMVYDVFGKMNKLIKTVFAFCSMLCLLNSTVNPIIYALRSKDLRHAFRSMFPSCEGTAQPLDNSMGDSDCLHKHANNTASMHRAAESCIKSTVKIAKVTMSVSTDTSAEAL

Cannabinoid receptor 1 [7] = target: T2, Cannabinoid receptor 1; assay: Agonist activity at human recombinant CB1 receptor expressed in HEK293 cells assessed as inhibition of forskolin-induced cAMP production after 20 mins by ELISA; format: functional, cell-based; method in brief: as §2
[8] = target: T5, Cannabinoid receptor 2 (Rattus norvegicus) (UniProt Q9QZN9); assay: Agonist activity at rat recombinant CB2 receptor expressed in HEK293 cells assessed as inhibition of forskolin-induced cAMP production after 20 mins by ELISA relative to CP55940; format: functional, cell-based; method in brief: as §2
T5 sequence (whole entry): T1 sequence (Q9QZN9 whole entry)

Cannabinoid receptor 2 [9] = target: T3, Cannabinoid receptor 2; assay: Agonist activity at human recombinant CB2 receptor expressed in HEK293 cells co-expressing chimeric Gaq/o protein by FLIPR assay; format: functional, cell-based
Method in brief: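 FLIPR functional assay in HEK 293 cells stably co-expressing chimeric Gαq/o protein and the CB receptor. Net peak evoked response was compared with the peak response to CP-55,940.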

Cannabinoid receptor 1 [10] = target: T4, Cannabinoid receptor 1; assay: Displacement of [3H]CP-55940 from rat recombinant CB1 receptor expressed in CHO cells after 90 mins; format: cell-based; method in brief: as §1
[11] = Plasma protein binding in human; format: ADME, cell-free; conditions: read-out: PPB (converted)
[12] = Plasma protein binding in rat; format: ADME, cell-free; conditions: read-out: PPB (converted)

| Compound | Ki (Cannabinoid receptor 2 [1]) [nM] | Ki (Cannabinoid receptor 1 [2]) [nM] | Ki (Cannabinoid receptor 2 [3]) [nM] | IC50 (Cannabinoid receptor 2 [4]) [nM] | IC50 (Cannabinoid receptor 2 [5]) [nM] | IC50 (Cannabinoid receptor 1 [6]) [nM] | IC50 (Cannabinoid receptor 1 [7]) [nM] | Imax [8] [%] | IC50 (Cannabinoid receptor 2 [9]) [nM] | Ki (Cannabinoid receptor 1 [10]) [nM] | fraction unbound [11] | fraction unbound [12] |
| --- | --- | --- | --- | --- | --- | --- | --- | --- | --- | --- | --- | --- |
| CCCNC(=O)c1c(NC(=O)C23CC4CC(CC(C4)O2)C3)sc2c1CCOC2 | 490 | > 10000 | 257 | – | – | – | – | – | – | – | – | – |
| O=C(c1c(NC(=O)C23CC4CC(CC2C4)C3)sc2c1CCOC2)N1CC(F)(F)C1 | 46.8 | 3390 | 5.62 | 0.2 | 9.55 | 229 | 550 | 53 | 5.62 | 66.1 | – | – |
| CCCNC(=O)c1c(NC(=O)C23CC4CC(CC2C4)C3)sc2c1CCNC2 | – | – | > 1000 | – | – | – | – | – | – | – | < 0.01 | < 0.01 |
| CCCNC(=O)c1c(NC(=O)c2c(F)cccc2C(F)(F)F)sc2c1CCOC2 | 331 | > 10000 | 105 | – | – | – | – | – | – | – | – | – |
